Data from ChEMBL document CHEMBL2163306, “Synthesis of new chiral xanthone derivatives acting as nerve conduction blockers in the rat sciatic nerve” (Eur J Med Chem, 2012).
Activity calls are given as the source filed them. The rule behind the calls is not given here.

Legend:
[1] = tested on: Erythrocyte; experiment: Antihemolytic activity against hypotonic hemolysis in Wistar rat erythrocytes at 0.3 to 1 uM after 10 mins; format: functional, cell-based
Summary of the method: (§1)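 Blood was taken by puncture from urethane-anaesthetized (1.2 g/kg) Wistar rats and heparinised. After centrifugation, plasma and leukocyte layer were removed and cells were resuspended in 154 mM NaCl/10 mM phosphate buffer pH 7.0. The suspension was added to drug dilutions in hypotonic NaCl/phosphate buffer pH 7.0 (NaCl 63–67 mM for 50% haemolysis) and held 10 min at room temperature. It was then spun, and supernatant haemoglobin was read at 540 nm. Run in duplicate; expressed as relative haemolysis.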

[2] = Antihemolytic activity against hypotonic hemolysis in Wistar rat erythrocytes at 100 uM after 10 mins relative to control; format: functional, Erythrocyte; summary of the method: as §1
[3] = tested on: Sciatic nerve; experiment: Inhibition of amplitude of compound action potential in isolated Wistar rat sciatic nerve after 15 mins by electrophysiology assay; format: functional, tissue-based
Summary of the method: (§2)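 Sciatic nerve bundles 3–4 cm long came from adult Wistar rats (200–400 g). Drugs in Tyrode's solution were applied cumulatively (0.100–3.00 µM) at 1 mL/min flow, with at least 15 min contact each. Blockade was taken as percentage decrement in compound action potential amplitude versus control. Solvent was at most 0.05% v/v.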

[4] = Toxicity in isolated Wistar rat sciatic nerve assessed as axonal damage by LDH assay; format: tissue-based; settings: ex_vivo
Summary of the method: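 Neuronal damage in isolated Wistar rat sciatic nerve bundles was gauged from LDH activity leaked into the incubation medium over time, following the Bergmeyer method.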

[5] = tested on: Sciatic nerve; experiment: Inhibition of amplitude of compound action potential in isolated Wistar rat sciatic nerve at 0.1 to 3 uM after 15 mins by electrophysiology assay; format: functional, tissue-based; summary of the method: as §2
[6] = tested on: Erythrocyte; experiment: Antihemolytic activity against hypotonic hemolysis in Wistar rat erythrocytes after 10 mins; format: functional, cell-based; summary of the method: as §1
[7] = tested on: Erythrocyte; experiment: Antihemolytic activity against hypotonic hemolysis in Wistar rat erythrocytes at 0.1 to 30 uM after 10 mins; format: functional, cell-based; summary of the method: as §1
[8] = tested on: Erythrocyte; experiment: Antihemolytic activity against hypotonic hemolysis in Wistar rat erythrocytes at 100 uM after 10 mins relative to sucrase; format: functional, cell-based; summary of the method: as §1
[9] = tested on: Erythrocyte; experiment: Antihemolytic activity against hypotonic hemolysis in Wistar rat erythrocytes at 0.1 to 1 uM after 10 mins; format: functional, cell-based; summary of the method: as §1
[10] = tested on: Erythrocyte; experiment: Antihemolytic activity against hypotonic hemolysis in Wistar rat erythrocytes at 0.1 to 100 uM after 10 mins; format: functional, cell-based; summary of the method: as §1

| Compound | Activity [1] | Ratio [2] | inhibition [3] | Activity [4] | inhibition [5] | other results |
| --- | --- | --- | --- | --- | --- | --- |
| COc1ccc2c(=O)c3cc(C(=O)N[C@@H](C)c4ccc(C)cc4)ccc3oc2c1 | Active | 0.967 | Dose-dependent effect | Non-toxic | – | – |
| CCCCOc1cc(C(=O)NCCN(CC)CC)c2ccccc2n1 [DIBUCAINE] | – | 0.421 | – | – | Active | Activity [6]: Dose-dependent effect |
| O=c1c2ccccc2oc2ccccc12 [XANTHONE] | – | 0.686 | – | – | – | Activity [7]: inactive |
| COc1ccc2c(=O)c3cc(C(=O)N[C@H](CO)C(C)C)ccc3oc2c1 | – | – | Dose-dependent effect | Non-toxic | – | Activity [8]: Active; Activity [9]: Active |
| OC[C@H]1O[C@@](CO)(O[C@H]2O[C@H](CO)[C@@H](O)[C@H](O)[C@H]2O)[C@@H](O)[C@@H]1O | – | – | – | – | inactive | Activity [10]: Active |
| COc1ccc2c(=O)c3cc(C(=O)N[C@H](CO)CC(C)C)ccc3oc2c1 | Active | – | Dose-dependent effect | Non-toxic | – | – |
